Key:
Acinetobacter baumannii [1] = assay: Antibacterial activity against Acinetobacter baumannii isolate CAN-ICU 63169 after 18 hrs by microtiter dilution assay; format: functional; conditions: isolate CAN-ICU 63169, 18 h
How it was run: (§1)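 Broth microdilution per CLSI. Overnight culture adjusted to 0.5 McFarland in saline, diluted 1:50 in Mueller-Hinton broth, and added to an equal volume of 2-fold serial compound dilutions in MHB. Incubated 18 h at 37 °C. MIC taken as the lowest concentration with no visible growth.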

Pseudomonas aeruginosa [2] = assay: Potentiation of rifampicin-induced antibacterial activity against multidrug/extremely drug-resistant/colistin-susceptible Pseudomonas aeruginosa isolate P264-104354 assessed as fold reduction in rifampicin MIC at 4 ug/ml after 18 hrs by checkerboard assay relative to control; format: functional
How it was run: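 Checkerboard broth microdilution in MHB: antibiotic serially diluted along one axis, adjuvant along the other (10 × 7 matrix). Inoculum from 0.5 McFarland saline suspension diluted 1:50 in MHB; 18 h at 37 °C. MIC taken as lowest concentration with no growth. FIC per agent = combination MIC/MIC alone; FIC index = sum (≤0.5 synergy).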

Enterobacter cloacae [3] = assay: Synergistic antibacterial activity against multidrug-resistant Enterobacter cloacae 117029 after 18 hrs in presence of minocycline by checkerboard assay; format: functional; conditions: Enterobacter cloacae, 117029, 18 h
How it was run: (§2)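 Checkerboard in MHB with a 10 × 7 matrix: antibiotic serially diluted along one axis, adjuvant along the other. Inoculum was a 1:50 dilution of a 0.5 McFarland suspension, incubated 18 h at 37 °C and read on a plate reader. Each FIC is the concentration in a no-growth well divided by the MIC alone; FIC index is their sum, with ≤0.5 taken as synergy.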

Escherichia coli [4] = assay: Antibacterial activity against amikacin-resistant Escherichia coli isolate CAN-ICU 63074 after 18 hrs by microtiter dilution assay; format: functional; conditions: isolate CAN-ICU 63074, 18 h
How it was run: (§3)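 Broth microdilution following CLSI guidelines. An overnight culture was adjusted to 0.5 McFarland in saline, then diluted 1:50 in Mueller-Hinton broth. This inoculum was added in equal volume to 2-fold serial dilutions of agent in MHB and incubated 18 h at 37 °C. MIC was the lowest concentration with no visible growth.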

Pseudomonas aeruginosa [5] = assay: Synergistic antibacterial activity against Pseudomonas aeruginosa PAO1 after 18 hrs in presence of colistin by checkerboard assay; format: functional; conditions: PAO1, 18 h
How it was run: (§4)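 Checkerboard in MHB: antibiotic diluted along one axis and adjuvant along the other (10 × 7 matrix). Inoculum was a 1:50 dilution in MHB of a 0.5 McFarland saline suspension; incubated 18 h at 37 °C. Each FIC = concentration in the no-growth well divided by the MIC alone; FIC index = sum of both FICs. ≤0.5 synergy, 0.5–4 no interaction, ≥4 antagonism.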

Staphylococcus aureus = assay: Antibacterial activity against methicillin resistant Staphylococcus aureus ATCC 33592 after 18 hrs by microtiter dilution assay; format: functional; conditions: ATCC 33592, 18 h; how it was run: as §3
[6] = Cytotoxicity against human DU145 cells assessed as cell viability at 20 uM after 48 hrs by MTS assay relative to control; format: cell-based, DU-145; conditions: read-out: Activity
How it was run: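 DU145 and JIMT-1 grown in DMEM with 10% FBS and penicillin/streptomycin at 37 °C, 5% CO2. 7500–9000 cells/well were seeded for 24 h, then treated at 2.5–30 µM (final) for 48 h. MTS reagent (20% v/v) added for 4 h and OD read at 490 nm after blank subtraction; viability expressed relative to vehicle control.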

Acinetobacter baumannii [7] = assay: Antibacterial activity against multidrug-resistant Acinetobacter baumannii 110193 after 18 hrs by microtiter dilution assay; format: functional; conditions: Acinetobacter baumannii, 110193, 18 h; how it was run: as §3
Enterobacter cloacae [8] = assay: Potentiation of rifampicin-induced antibacterial activity against multidrug-resistant Enterobacter cloacae 117029 at 4 ug/ml after 18 hrs by checkerboard assay; format: functional
How it was run: (§5)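 Checkerboard in Mueller-Hinton broth: antibiotic serially diluted along one axis and adjuvant along the other (10 × 7 matrix). Inoculum from a 0.5 McFarland saline suspension diluted 1:50 in MHB; 18 h at 37 °C, then plate read. MIC is the lowest concentration with no growth. FIC of each agent is its concentration in a no-growth well divided by its MIC alone; FIC index is the sum of both. FIC index ≤0.5 counts as synergy.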

Acinetobacter baumannii [9] = assay: Synergistic antibacterial activity against multidrug-resistant Acinetobacter baumannii AB027 after 18 hrs in presence of rifampicin by checkerboard assay; format: functional; conditions: AB027, 18 h; how it was run: as §2
Acinetobacter baumannii [10] = assay: Synergistic antibacterial activity against multidrug-resistant Acinetobacter baumannii AB031 after 18 hrs in presence of minocycline by checkerboard assay; format: functional; conditions: AB031, 18 h; how it was run: as §2
Pseudomonas aeruginosa [11] = assay: Potentiation of minocycline-induced antibacterial activity against Pseudomonas aeruginosa PAO1 at 4 ug/ml after 18 hrs by checkerboard assay; format: functional; how it was run: as §5
Pseudomonas aeruginosa [12] = assay: Antibacterial activity against multidrug/extremely drug-resistant/colistin-susceptible Pseudomonas aeruginosa isolate P262-101856 after 18 hrs by microtiter dilution assay; format: functional; conditions: isolate P262-101856, 18 h; how it was run: as §3
Klebsiella pneumoniae = assay: Antibacterial activity against Klebsiella pneumoniae ATCC 13883 after 18 hrs by microtiter dilution assay; format: functional; conditions: ATCC 13883, 18 h; how it was run: as §1
Escherichia coli [13] = assay: Antibacterial activity against gentamicin/tobramycin/ciprofloxacin-resistant Escherichia coli isolate CANWARD-2011 97615 harboring AAC3-2A after 18 hrs by microtiter dilution assay; format: functional; conditions: isolate CANWARD-2011 97615, 18 h; how it was run: as §3
Pseudomonas aeruginosa [14] = assay: Antibacterial activity against gentamicin-resistant Pseudomonas aeruginosa isolate CAN-ICU 62308 after 18 hrs by microtiter dilution assay; format: functional; conditions: isolate CAN-ICU 62308, 18 h; how it was run: as §3
Pseudomonas aeruginosa [15] = assay: Potentiation of rifampicin-induced antibacterial activity against multidrug/extremely drug-resistant/colistin-susceptible Pseudomonas aeruginosa isolate P262-101856 infected in Galleria mellonella assessed as host survival at 75 mg/kg after 24 hrs relative to control; format: functional; conditions: isolate P262-101856, 24 h
How it was run: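 Galleria mellonella larvae (about 250 mg, used within 7 days; 15 per group) were injected with 10 µL of XDR P. aeruginosa P262 at 1.0×10^3 CFU/mL. At 2 h they received a single 10 µL injection: monotherapy at 75 mg/kg, or combinations at 12.5+12.5 to 75+75 mg/kg. PBS vehicle served as control. Survival was scored over 24 h at 37 °C.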

Acinetobacter baumannii [16] = assay: Potentiation of rifampicin-induced antibacterial activity against multidrug-resistant Acinetobacter baumannii 110193 at 4 ug/ml after 18 hrs by checkerboard assay; format: functional; how it was run: as §5
Pseudomonas aeruginosa [17] = assay: Synergistic antibacterial activity against Pseudomonas aeruginosa PAO1 after 18 hrs in presence of moxifloxacin by checkerboard assay; format: functional; conditions: PAO1, 18 h; how it was run: as §4
Pseudomonas aeruginosa [18] = assay: Disruption of proton motive force in Pseudomonas aeruginosa PAO1 cytoplasmic membrane assessed as repression of bacterial swimming motility after 20 hrs; format: functional
How it was run: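 Swim plates of 0.3% agar with tryptone 5 g/L and NaCl 2.5 g/L, agent mixed into the medium and plates dried 2 h. PAO1 at 1.0 McFarland in 0.85% saline was point-inoculated at the center, and plates incubated 20 h at 37 °C before swim diameter was imaged.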

[19] = Ratio of cytotoxic concentration against human JIMT1 cells to synergistic concentration for Pseudomonas aeruginosa PAO1 in presence of minocycline
Pseudomonas aeruginosa [20] = assay: Potentiation of kanamycin A-induced antibacterial activity against Pseudomonas aeruginosa PAO1 at 4 ug/ml after 18 hrs by checkerboard assay; format: functional; how it was run: as §5

## Cl.Cl.Cl.Cl.Cl.Cl.Cl.NCCCC[C@H](N)C(=O)N(CCCCCCCCCCCCO[C@@H]1[C@@H](O[C@H]2O[C@H](CO)[C@@H](O)[C@H](N)[C@H]2O)[C@H](N)C[C@H](N)[C@H]1O[C@H]1O[C@H](CN)[C@@H](O)C[C@H]1N)Cc1c2ccccc2c(Cl)c2ccccc12
Acinetobacter baumannii [1]
  MIC: 128 µg/mL
Pseudomonas aeruginosa [2]
  fold change (FC): 64
Enterobacter cloacae [3]
  MIC: 8 µg/mL
Escherichia coli [4]
  MIC: 16 µg/mL
Pseudomonas aeruginosa [5]
  MIC: 1 µg/mL
Staphylococcus aureus
  MIC: 8 µg/mL
[6]
  viability at 48 h, 20 µM: > 50%
Acinetobacter baumannii [7]
  MIC: 16 µg/mL
Enterobacter cloacae [8]
  fractional inhibitory concentration index (FICI): 0.02
Acinetobacter baumannii [9]
  MIC: 8 µg/mL
Acinetobacter baumannii [10]
  MIC: 2 µg/mL
Pseudomonas aeruginosa [11]
  fractional inhibitory concentration index (FICI): 0.094
Pseudomonas aeruginosa [12]
  MIC: 32 µg/mL
Klebsiella pneumoniae
  MIC: 128 µg/mL
Escherichia coli [13]
  MIC: 32 µg/mL
Pseudomonas aeruginosa [14]
  MIC: 16 µg/mL
Pseudomonas aeruginosa [15]
  survival at 75 mg/kg: 77%
Acinetobacter baumannii [16]
  fractional inhibitory concentration index (FICI): 0.095
Pseudomonas aeruginosa [17]
  MIC: 2 µg/mL
Pseudomonas aeruginosa [18]
  Activity: Dose-dependent effect
[19]
  Ratio: 6
Pseudomonas aeruginosa [20]
  fractional inhibitory concentration index (FICI): 1.016
